Laboratory results as given in PMC7564327 (Acta Pharmaceutica Sinica. B, 2020).

Legend:
mice kidney slices = assay: In vitro uptake of TDE in mice kidney slices; assay type: in vitro ADME, Kunming mice; conditions: TDE 10 μmol/L
Outline: (§1)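 Kunming mice (20–25 g, fasted 12 h) were anaesthetised with urethane, and kidney or liver was decapsulated into ice-cold oxygenated buffer at pH 7.5. Slices of about 30 mg were preincubated 5 min under carbogen at 4 or 37 °C. They were then incubated with 10 μmol/L test compound for 5, 10 or 30 min, with or without reference OAT1/OAT3 or OATP inhibitors or co-ingredients. Slices were then washed, blotted, weighed and homogenised, then extracted with methanol and an internal standard for HPLC–MS.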

mOatp1a4 = assay: qRT-PCR of mOatp1a4 mRNA in liver of treated mice; assay type: in vivo; conditions: mice given 20 mg/kg TDE with 20 mg/kg IPT, ISP or 200 mg/kg AD extract, 4 h
hOATP2B1 = target: T1, hOATP2B1 (Homo sapiens, UniProt O94956); assay: Cellular uptake in HEK293-hOATP2B1 vs Mock cells; assay type: in vitro ADME; conditions: 100 μmol/L, substrate if >2-fold of wild type
T1 sequence (O94956 1-709): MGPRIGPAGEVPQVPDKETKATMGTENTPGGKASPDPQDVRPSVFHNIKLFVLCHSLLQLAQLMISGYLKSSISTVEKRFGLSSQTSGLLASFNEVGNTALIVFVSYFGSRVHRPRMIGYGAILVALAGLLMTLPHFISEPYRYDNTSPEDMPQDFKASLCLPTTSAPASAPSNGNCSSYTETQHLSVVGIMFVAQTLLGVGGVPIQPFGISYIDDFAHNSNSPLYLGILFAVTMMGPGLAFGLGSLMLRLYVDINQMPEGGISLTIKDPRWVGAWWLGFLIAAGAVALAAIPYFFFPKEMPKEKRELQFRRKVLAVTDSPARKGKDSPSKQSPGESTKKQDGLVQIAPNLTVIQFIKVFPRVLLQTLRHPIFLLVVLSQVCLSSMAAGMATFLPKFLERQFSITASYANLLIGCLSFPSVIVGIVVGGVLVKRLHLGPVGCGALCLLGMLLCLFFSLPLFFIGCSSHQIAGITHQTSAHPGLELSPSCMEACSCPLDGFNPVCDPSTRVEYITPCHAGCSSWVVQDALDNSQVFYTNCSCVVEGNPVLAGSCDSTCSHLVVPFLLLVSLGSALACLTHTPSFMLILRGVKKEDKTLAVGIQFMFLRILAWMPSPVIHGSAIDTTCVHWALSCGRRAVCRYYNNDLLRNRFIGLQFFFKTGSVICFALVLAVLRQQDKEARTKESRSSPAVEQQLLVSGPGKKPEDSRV

hOAT3 = target: T2, hOAT3 (Homo sapiens, UniProt Q8TCC7); assay: Inhibition of 3H-ES uptake in S2-hOAT3 cells; assay type: in vitro ADME; conditions: for inhibition of the activity of hOAT3: 100 μmol/L IPT, ISP, 100 μg/mL AD extract, substrate 3H-ES
T2 sequence (Q8TCC7 1-542): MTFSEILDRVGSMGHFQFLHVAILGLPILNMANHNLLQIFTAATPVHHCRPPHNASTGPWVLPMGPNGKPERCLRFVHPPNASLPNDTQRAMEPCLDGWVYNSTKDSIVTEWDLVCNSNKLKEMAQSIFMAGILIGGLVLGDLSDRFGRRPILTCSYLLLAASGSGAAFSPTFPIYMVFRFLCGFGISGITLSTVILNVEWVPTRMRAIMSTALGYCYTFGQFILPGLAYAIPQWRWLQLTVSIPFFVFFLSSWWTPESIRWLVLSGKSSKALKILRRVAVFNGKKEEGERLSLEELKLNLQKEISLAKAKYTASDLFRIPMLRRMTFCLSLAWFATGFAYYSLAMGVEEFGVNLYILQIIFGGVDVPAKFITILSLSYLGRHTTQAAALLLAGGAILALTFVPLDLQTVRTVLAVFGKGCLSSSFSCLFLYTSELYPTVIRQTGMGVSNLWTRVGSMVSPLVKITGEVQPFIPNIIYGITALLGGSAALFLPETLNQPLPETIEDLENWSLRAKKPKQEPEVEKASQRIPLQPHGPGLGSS
Outline: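 Test compounds were made as DMSO stocks (20 mmol/L, or 10 mg/mL for extract) and diluted in PBS to a final DMSO below 0.5%. Cells were exposed at 37 °C to probe plus or minus test compound. The probe was 5 μmol/L ¹⁴C-PAH for 5 min (hOAT1) or 50 nmol/L ³H-estrone sulfate for 2 min (hOAT3, hOATP2B1). Screens used 100 μmol/L (extract 100 mg/L); IC50 came from varied concentrations. Cells were then given three cold DPBS washes, lysed in 0.1 mol/L NaOH and read by scintillation counting. Data are mean ± SD, n = 3.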

mOatp1a1 = assay: qRT-PCR of mOatp1a1 mRNA in liver of treated mice; assay type: in vivo; conditions: mice given 20 mg/kg TDE with 20 mg/kg IPT, ISP or 200 mg/kg AD extract, 4 h
mice liver slices = assay: In vitro uptake of TDE in mice liver slices; assay type: in vitro ADME, Kunming mice; conditions: mice liver slices, TDE 10 μmol/L
Outline: as §1

hOATP1B3 = target: T3, hOATP1B3 (Homo sapiens, UniProt Q9NPD5); assay: Inhibition of 3H-ES uptake in HEK293-hOATP1B3 cells; assay type: in vitro ADME; conditions: 100 μmol/L IPT, ISP; 100 μg/mL AD extract; substrate 3H-ES
T3 sequence (Q9NPD5 1-702): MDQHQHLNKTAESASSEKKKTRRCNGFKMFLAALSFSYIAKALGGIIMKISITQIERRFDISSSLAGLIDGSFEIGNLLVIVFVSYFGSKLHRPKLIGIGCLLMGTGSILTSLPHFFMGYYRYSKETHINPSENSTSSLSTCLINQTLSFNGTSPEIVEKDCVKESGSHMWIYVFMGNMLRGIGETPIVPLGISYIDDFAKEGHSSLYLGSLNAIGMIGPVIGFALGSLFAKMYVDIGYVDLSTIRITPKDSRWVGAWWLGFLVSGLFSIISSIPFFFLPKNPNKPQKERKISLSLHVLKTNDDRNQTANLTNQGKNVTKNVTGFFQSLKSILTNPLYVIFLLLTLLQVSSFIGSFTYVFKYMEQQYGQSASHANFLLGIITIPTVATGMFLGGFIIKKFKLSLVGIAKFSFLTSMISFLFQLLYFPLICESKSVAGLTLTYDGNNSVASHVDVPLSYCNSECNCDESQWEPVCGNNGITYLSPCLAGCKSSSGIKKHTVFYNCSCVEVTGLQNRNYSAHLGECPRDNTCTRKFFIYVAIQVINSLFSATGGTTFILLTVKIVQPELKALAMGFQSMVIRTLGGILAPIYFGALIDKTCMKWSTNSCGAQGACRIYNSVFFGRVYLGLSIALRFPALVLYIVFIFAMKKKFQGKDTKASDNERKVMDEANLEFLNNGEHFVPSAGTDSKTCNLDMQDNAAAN
Outline: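 HEK293 cells stably overexpressing the human transporter, grown in DMEM with 10% FBS and penicillin/streptomycin at 5% CO₂, then seeded in 24-well plates and used at confluence. Cells incubated at 37 °C for 2 min with 50 nmol/L ³H-estrone sulfate, with or without test compound or extract; final DMSO below 0.5%. Stopped by three cold DPBS washes, lysed in 0.1 mol/L NaOH, and counted by liquid scintillation (DPM).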

| SMILES | effect on the uptake of TDE in kidney slices (mice kidney slices) | mRNA level of mOatp1a4 decreased to, compared to TDE alone (mOatp1a4) [%] | accumulation in HEK293-hOATP2B1 vs HEK293 wild type (hOATP2B1) | IC50 (hOAT3) [µM] | inhibition of the activity of hOAT3 (hOAT3) | mRNA level of mOatp1a1 decreased to, compared to TDE alone (mOatp1a1) [%] | effect on the uptake of TDE in liver slices (mice liver slices) | inhibition to hOATP1B3 (hOATP1B3) |
| --- | --- | --- | --- | --- | --- | --- | --- | --- |
| CC(C)=CCOc1c2occc2cc2ccc(=O)oc12 [IPT, imperatorin] | significant inhibition | 36 | less than 2 fold | 2.74 | significantly inhibited | 22 | significant inhibition | weak or no inhibition |
| CC(C)=CCOc1c2ccoc2cc2oc(=O)ccc12 [ISP, isoimperatorin] | significant inhibition | 61 | less than 2 fold | 11.7 | significantly inhibited | 37 | significant inhibition | weak or no inhibition |
